Assay results reported in publication PMC6128401 (Molecular pharmaceutics, 2017).

How the values were obtained:
[1] = biological target: T1, A431-CCK2R cell line expressing the human CCK2R (Homo sapiens, UniProt P32239); assay: Cell uptake; format: cell-based; conditions: A431-CCK2R cells, 2 h incubation, 0.4 nM
T1 sequence (P32239 1-447): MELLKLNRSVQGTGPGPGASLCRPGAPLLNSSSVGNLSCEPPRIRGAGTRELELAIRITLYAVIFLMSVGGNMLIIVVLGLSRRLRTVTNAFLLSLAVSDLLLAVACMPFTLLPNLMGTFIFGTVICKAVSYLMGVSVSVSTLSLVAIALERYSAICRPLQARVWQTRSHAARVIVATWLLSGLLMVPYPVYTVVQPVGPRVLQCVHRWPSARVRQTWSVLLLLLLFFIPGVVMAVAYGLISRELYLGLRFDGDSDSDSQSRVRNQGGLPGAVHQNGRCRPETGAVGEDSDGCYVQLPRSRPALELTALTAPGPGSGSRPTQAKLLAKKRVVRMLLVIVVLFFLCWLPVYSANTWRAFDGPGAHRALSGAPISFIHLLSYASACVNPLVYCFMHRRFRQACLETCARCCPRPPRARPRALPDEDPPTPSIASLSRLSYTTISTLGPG
In short: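 A431-CCK2R and A431-mock cells were cultured in DMEM with 10% FBS, penicillin/streptomycin/L-glutamine at 37°C, 5% CO₂. They were seeded at 1.0×10⁶ cells/well and grown 48 h to confluency. Peptides were labelled with ¹⁷⁷LuCl₃ (~50 GBq/µmol) in ascorbate buffer pH 5 with gentisic acid and L-Met, 80°C. Triplicate wells received ~100,000 cpm (0.4 nM) for 2 h. The internalized fraction was gamma-counted as % of total added.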

[2] = Chemical stability in phosphate buffered saline; format: physicochemical; conditions: PBS at RT, up to/after 4 h incubation
In short: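 ¹⁷⁷Lu-labelled peptide (120 pmol/mL) was kept in phosphate buffered saline at room temperature. Aliquots were taken at intervals up to […] and analysed by HPLC for percentage intact radiopeptide relative to post-labelling radiochemical purity.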

[3] = Stability against enzymatic degradation in human serum; format: in vitro ADME
In short: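 The ¹⁷⁷Lu-labelled peptide was incubated in human serum at 37°C and sampled at time points up to 24 h. Proteins were precipitated with acetonitrile (1:1.5) and centrifuged; supernatant was diluted 1:1 with water before HPLC for intact radiopeptide. Half-life came from first-order exponential decay fitting.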

[4] = format: physicochemical
In short: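 Labelling used ~2 GBq ¹⁷⁷LuCl₃ in 1 mL dilute HCl, heated at 80°C for 15-25 min. Kits were stored up to 6 months; labelled product was held up to 48 h at room temperature or −20°C. Radiochemical purity was measured by RP-HPLC.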

[5] = test system: A431-CCK2R xenografts; assay: Biodistribution: uptake in receptor-positive tumour xenograft; format: in vivo, BALB/c nude mice; conditions: 30 min p.i.
In short: (§1)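 Female and male BALB/c nude mice, 5-6 weeks old, carried A431-CCK2R and A431-mock xenografts in opposite flanks (2×10⁶ cells each). Tumours grew for ~14 days to ~0.2 g. Kit-prepared ¹⁷⁷Lu-peptide, 1 MBq (20 pmol; 50 GBq/µmol), was injected into the tail vein. Groups of five were killed at 30 min, 4 h, 1 d, 2 d, 3 d and 7 d; dissected tissues were gamma-counted and expressed as % IA/g.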

[6] = Biodistribution: uptake in normal organs and tissues; format: in vivo, BALB/c nude mice; conditions: 30 min p.i.
In short: as §1

[7] = test system: A431-CCK2R xenografts; assay: Experimental radionuclide therapy, receptor-positive tumour growth; format: in vivo, BALB/c nude mice; conditions: for mean SGR A431-CCK2R: single i.v. treatment; for TVDT increase by a factor in comparison to the control group: A431-CCK2R tumours
[8] = test system: A431-mock xenografts; assay: Experimental radionuclide therapy, receptor-negative tumour growth; format: in vivo, BALB/c nude mice; conditions: for mean SGR A431-mock: single i.v. treatment
[9] = Medullary toxicity: white blood cell and platelet counts; format: in vivo, BALB/c nude mice
In short: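 Double-xenografted nude mice were dosed as in the therapy study (saline, 15 or 30 MBq i.v.), n=5. Weekly, 0.1 mL venous blood was drawn from the superficial temporal vein by lancet, up to eight samples per animal. White blood cells and platelets were counted on an automatic haematology analyser. Counts were expressed relative to basal values (week −2 = inoculation; week 0 = treatment).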

[10] = Renal toxicity: creatinine and urea in serum; format: in vivo, BALB/c nude mice
In short: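 The same treated double-xenografted nude mice (saline, 15 or 30 MBq i.v.; n=5) gave weekly venous blood samples. Serum creatinine and urea were measured with specific kits on a semiautomatic biochemical analyser. Values were compared between treated and control groups over weeks from cell inoculation (week −2) onward.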

[11] = 15 MBq, one week after treatment
[12] = 15 MBq group, week 0 (week of treatment)
[13] = 15 MBq group, week -2 (cell inoculation)
[14] = 30 MBq group, week 0 (week of treatment)
[15] = 30 MBq group, week -2 (cell inoculation)

CCCC[C@H](NC(=O)[C@H](Cc1c[nH]c2ccccc12)NC(=O)[C@H]1CCCCNC(=O)[C@H](NC(=O)CN2CCN(CC(=O)O)CCN(CC(=O)O)CCN(CC(=O)O)CC2)CCC(=O)N[C@@H](C)C(=O)N[C@@H](Cc2ccc(O)cc2)C(=O)N1)C(=O)N[C@@H](CC(=O)O)C(=O)N[C@@H](Cc1ccccc1)C(N)=O [^177Lu-DOTA-cyclo-MG2, metal not drawn]
internalized radioligand fraction (% of total) [1]: 16.1±1.9% | RCP during incubation in PBS [2]: above 98% | half-life [3]: 1070 min | mean RCP for the different time points after storage of the kits ([4]; kit storage up to 6 months, n=4): 97.8±1.3% | RCP after preparation ([4]; kit-prepared, directly after preparation): 97.8±1.3% | RCP at 24 h after preparation ([4]; stored at RT): 96.3±1.4% | maximal tumour uptake [5]: 5.99 % IA/g | kidney uptake, maximal value [6]: 2.64 % IA/g | mean SGR A431-CCK2R ([7]; 15 MBq group (0.6 nmol)): 0.048±0.011 | mean SGR A431-CCK2R ([7]; 30 MBq group (1.2 nmol)): 0.033±0.002 | TVDT increase by a factor in comparison to the control group ([7]; high activity group (30 MBq)): 2.5 | TVDT increase by a factor in comparison to the control group ([7]; low activity group (15 MBq)): 1.7 | mean SGR A431-mock ([8]; 15 MBq group (0.6 nmol)): 0.068±0.005 | mean SGR A431-mock ([8]; 30 MBq group (1.2 nmol)): 0.042±0.004 | TVDT increase by a factor in comparison to the control group ([8]; A431-mock tumours, high activity group (30 MBq)): 1.8 | reduction in PLT counts compared to the basal value [9, 11]: 51.2-52.8% | reduction in WBC counts compared to the basal value [9, 11]: 37.8-40.8% | PLT value ([9]; 15 MBq, week 1 after treatment, reference 558-1,454): 531±45 ×10^9/L | decline of PLT value compared to the basal value ([9]; 30 MBq, after treatment): 44.8-58.0% | reduction of WBC value compared to the basal value ([9]; 30 MBq, week 1 after treatment): 67.2-70.9% | WBC value below the lower reference limit ([9]; 30 MBq, week 1 and 2 after treatment, reference 3.11-13.04): 2.17-2.94 ×10^9/L | PLT value below the reference values ([9]; 30 MBq, week 2 and 3 after treatment): 524-549 ×10^9/L | Creatinine (reference value 0.1-0.5) [10, 12]: 0.3 ± 0.1 mg/dL | Urea (reference value 17-38) [10, 12]: 25 ± 7 mmol/L | Creatinine (reference value 0.1-0.5) ([10]; 15 MBq group, week 1): 0.2 ± 0.1 mg/dL | Urea (reference value 17-38) ([10]; 15 MBq group, week 1): 27 ± 6 mmol/L | Creatinine (reference value 0.1-0.5) ([10]; 15 MBq group, week 2): 0.3 ± 0.2 mg/dL | Urea (reference value 17-38) ([10]; 15 MBq group, week 2): 34 ± 3 mmol/L | Creatinine (reference value 0.1-0.5) ([10]; 15 MBq group, week 3): 0.2 ± 0.1 mg/dL | Urea (reference value 17-38) ([10]; 15 MBq group, week 3): 34 ± 5 mmol/L | Creatinine (reference value 0.1-0.5) ([10]; 15 MBq group, week 4): 0.5 ± 0.2 mg/dL | Creatinine (reference value 0.1-0.5) ([10]; 15 MBq group, week 5): 0.7 mg/dL | Creatinine (reference value 0.1-0.5) ([10]; 15 MBq group, week -1): 0.2 ± 0.1 mg/dL | Urea (reference value 17-38) ([10]; 15 MBq group, week -1): 32 ± 2 mmol/L | Creatinine (reference value 0.1-0.5) [10, 13]: 0.1 ± 0.02 mg/dL | Urea (reference value 17-38) [10, 13]: 30 ± 4 mmol/L | urea above the upper limit of the reference value ([10]; 15 MBq, beginning from week 4 after treatment): 40 to 44 mmol/L | Creatinine (reference value 0.1-0.5) [10, 14]: 0.2 ± 0.1 mg/dL | Urea (reference value 17-38) [10, 14]: 27 ± 2 mmol/L | Creatinine (reference value 0.1-0.5) ([10]; 30 MBq group, week 1): 0.2 ± 0.1 mg/dL | Urea (reference value 17-38) ([10]; 30 MBq group, week 1): 37 ± 3 mmol/L | Creatinine (reference value 0.1-0.5) ([10]; 30 MBq group, week 2): 0.3 ± 0.2 mg/dL | Creatinine (reference value 0.1-0.5) ([10]; 30 MBq group, week -1): 0.3 ± 0.2 mg/dL | Urea (reference value 17-38) ([10]; 30 MBq group, week -1): 29 ± 4 mmol/L | Creatinine (reference value 0.1-0.5) [10, 15]: 0.2 ± 0.1 mg/dL | Urea (reference value 17-38) [10, 15]: 26 ± 3 mmol/L | urea levels above the reference limit ([10]; 30 MBq, beginning from week 2 after treatment): 39 to 63 mmol/L | creatinine levels above the reference limit ([10]; 30 MBq, beginning from week 3 after treatment): 0.6 to 0.8 mg/dL
